The target in data set [1] is T1, GST-Rab7 (Canis lupus familiaris, UniProt P18067). The data set can be described thus: Kinetic assays. To be noted: for koff: GST-Rab7, 1 mM EDTA buffer. Type of data set: binding, canine.
In data set [2] the target is T1, GST-Rab7. Type of data set: binding, canine. To be noted: for maximal binding Bmax: GST-Rab7, 1 mM MgCl2. In outline:
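Canine GST-Rab7 from E. coli, glutathione-purified, loaded at 1 µM onto glutathione beads (4°C, overnight, HPS buffer, 1 mM DTT). 10^4 beads incubated 2 h at 4°C with 0–2 µM BODIPY FL GTP, GDP or GTP-γ-NH in 1 mM EDTA or 1 mM MgCl2. Diluted ≥10-fold and read by flow cytometry. Fluorescein calibration beads gave BODIPY/bead. Bmax and Kd from hyperbolic fit.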

The target in data set [3] is T1, GST-Rab7. The data set is classed as binding, canine. To be noted: competition with 100 nM BODIPY FL GTP, 1 mM EDTA buffer. In outline: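 Canine Rab7 GST fusion expressed in BL21(DE3) E. coli and glutathione-affinity purified. 1 µM protein loaded overnight at 4°C onto glutathione Superdex beads in HPS buffer (HEPES pH 7.5, KCl, NaCl, dodecyl maltoside) with 1 mM DTT, then washed. 10^4 beads incubated 2 h at 4°C with 100 nM BODIPY FL GTP plus unlabeled GDP or GTP-γ-S. Read by flow cytometry; fitted EC50 converted to Ki.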

Another data set deals with GST-RhoA (Homo sapiens, UniProt P61586). The data set is classed as binding. Conditions: for maximal binding Bmax: 1 mM MgCl2; for Bmax / Kd: 1 mM MgCl2 buffer. The procedure, abridged:
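GST-RhoA purified from E. coli. Loaded at 1 µM overnight at 4°C onto glutathione beads in HPS buffer with 1 mM DTT and 1 mM MgCl2, then washed twice. 10^4 beads incubated 2 h at 4°C with 0–2 µM BODIPY FL GTP or GTP-γ-NH in 1 mM MgCl2. Diluted ≥10-fold and read by flow cytometry. Signal calibrated to BODIPY/bead with fluorescein beads. Bmax and Kd from hyperbolic fit.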

In a further data set the target is Rab7. Conditions: nucleotide free system ref 11; cited from earlier work.
The mark [4] stands for this setting: GST-Rab7, 1 mM EDTA buffer, 2 h at 4°C.

“Also recorded” adds a separate entry of the source. Like-named read-outs stand apart in the source and are kept apart here.

GST-RhoA, sequence (P61586 whole entry): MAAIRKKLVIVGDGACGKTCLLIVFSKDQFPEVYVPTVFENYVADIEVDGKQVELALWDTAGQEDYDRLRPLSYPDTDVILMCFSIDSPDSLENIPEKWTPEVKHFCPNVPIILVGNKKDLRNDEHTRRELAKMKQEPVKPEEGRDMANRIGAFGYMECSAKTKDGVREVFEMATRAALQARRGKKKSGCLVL
T1 sequence (P18067 whole entry): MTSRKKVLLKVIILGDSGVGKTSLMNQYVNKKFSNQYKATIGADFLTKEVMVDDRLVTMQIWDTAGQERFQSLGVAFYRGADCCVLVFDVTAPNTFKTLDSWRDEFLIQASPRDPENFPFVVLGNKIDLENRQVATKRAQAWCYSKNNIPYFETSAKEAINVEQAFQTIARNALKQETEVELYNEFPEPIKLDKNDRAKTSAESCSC

In general, Ki refers to a dissociation constant, usually derived from enzyme kinetics or from competition with a known ligand. A high value points to a looser hold on the target. With `Nc1nc2c(ncn2[C@@H]2O[C@H](COP(=O)(O)OP(=O)(O)O)[C@@H](O)[C@H]2O)c(=O)[nH]1` [GDP], the “slower dissociation rate of GDP” value on GST-Rab7 [1] (GST-Rab7, relative to GTP) is given as 3 fold. The “higher affinity of Rab7 for GDP relative to GTP” value at GST-Rab7 [2] (GST-Rab7) turned out to be 3 fold. The same compound registered a Ki at GST-Rab7 [3] of 13 ± 5 nM.
With `Nc1nc2c(ncn2[C@@H]2O[C@H](COP(=O)(O)OP(=O)(O)OP(O)(O)=S)[C@@H](O)[C@H]2O)c(=O)[nH]1` [GTP-γ-S], the inhibitory constant (Ki) at GST-Rab7 [3] came to 40 ± 10 nM.
For orientation: Kd means a measure of binding affinity in units of concentration. Regarding “BODIPY FL GDP 2′-(or-3′)-O-(N-(2-aminoethyl)urethane)”, on GST-Rab7 [1], the koff was 2.3 ± 1.5 × 10^−3 sec^−1. Further, the “higher affinity of Rab7 for GDP relative to GTP” value on GST-Rab7 [2] (GST-Rab7) turned out to be 3 fold. Further, at GST-Rab7 [2] (GST-Rab7, 1 mM EDTA buffer), the Bmax is 2000 ± 400 10^3 BODIPY/bead. The affinity at GST-Rab7 [2] (setting [4]), expressed as Kd, was 54 ± 15 nM.
“BODIPY FL GTP 2’-(or-3’)-O-(N-(2-aminoethyl)urethane”: the “maximal binding Bmax” value is 700 × 10^3 fluorophores/bead on GST-RhoA and 650 × 10^3 fluorophores/bead at GST-Rab7 [2]. The Bmax at GST-RhoA is recorded as 700 ± 20 10^3 BODIPY/bead; at GST-Rab7 [2] (GST-Rab7, 1 mM EDTA buffer) it was 1600 ± 400 10^3 BODIPY/bead; at GST-Rab7 [2] (GST-Rab7, 1 mM MgCl2 buffer), 650 ± 10 10^3 BODIPY/bead. For the same compound, the Kd worked out at 80 ± 10 nM at GST-RhoA; 150 ± 62 nM on GST-Rab7 [2] (setting [4]); 20 ± 5 nM on GST-Rab7 [2] (GST-Rab7, 1 mM MgCl2 buffer). In addition, the “faster dissociation of GTP compared to GDP” value on GST-Rab7 [1] (GST-Rab7) was determined as 3 fold. For the same compound, the koff at GST-Rab7 [1] is listed as 7.0 ±3.0 × 10^−3 sec^−1. Moreover, at GST-Rab7 [1] (GST-Rab7, 1 mM EDTA, 50-500 nM BODIPY FL GTP), the “t1/2 (observed on-rate half-time)” value was 11.1 ± 0.6 min. In addition, the “dissociation rate faster in the absence of Mg^2+ relative to Mg^2+ present” value on GST-Rab7 [1] (GST-Rab7, competed by excess unlabeled nucleotide) is listed as 7 times. Besides, the “koff Mg^2+” value on GST-Rab7 [1] (GST-Rab7, with Mg^2+) is 0.0013 s⁻¹. Besides, the “decrease in affinity in the absence of Mg^2+” value at GST-Rab7 [2] (GST-Rab7) is given as 8 fold. Moreover, the maximal binding on GST-Rab7 [2] (GST-Rab7, 1 mM EDTA) is reported as 1600 × 10^3 fluorophores/bead.
In the case of BODIPY FL GTP-γ-NH amide, on GST-RhoA, the “maximal binding Bmax” value is listed as 710 × 10^3 fluorophores/bead, the Bmax is reported as 710 ± 15 10^3 BODIPY/bead and binding was put at a Kd of 95 ± 10 nM. The “binding to GST-Rab7 (in words)” value at GST-Rab7 [2] (GST-Rab7) is “unique inability; also recorded: marked inability to bind”. On GST-Rab7 [2], the “maximal binding Bmax” value was 60 × 10^3 fluorophores/bead. Further, on GST-Rab7 [2] (GST-Rab7, 1 mM MgCl2 buffer), the Bmax is 60 ± 5 10^3 BODIPY/bead and the Kd is 70 ± 20 nM. Moreover, at GST-Rab7 [2] (GST-Rab7, with Mg^2+), the “lower binding affinity relative to BODIPY FL GTP” value turned out to be 90%.
methylanthraniloyl (mant) GTP: on Rab7, the Kd is 6 nM.

These data come from PMC2633595 (Analytical biochemistry, 2008).
